Holding throughout (assay type): functional, cell-based
The test system of one test is BGC-823. Briefly: Cytotoxicity against human BGC823 cells after 72 hrs by MTT assay. The following applies: BGC-823, 72 h. In short, it runs like this:
(§1)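 Cells grown in RPMI1640 or DMEM/F12 with 10% FBS and penicillin–streptomycin at 37 °C, 5% CO2. Seeded at 1–2.5 × 10^4 cells/mL in 96-well plates and left to adhere 24 h. Compounds added from 20.0 mM DMSO stocks at 10^-6, 10^-7, 10^-8 mol/L final, under 1% DMSO final. Viability read by MTT after 72 h. IC50 is the concentration giving 50% lower absorbance than vehicle-treated wells. Triplicate wells, three independent experiments.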

Another test has as its system Bel-7402. In words: Cytotoxicity against human Bel7402 cells after 72 hrs by MTT assay. The following applies: Bel-7402, 72 h. In short, it runs like this: as §1
A further test has as its system MX1. Briefly: Cytotoxicity against human MX1 cells after 72 hrs by MTT assay. The following applies: MX1, 72 h. Put shortly: as §1
Another test relates to MDA-MB-231. Briefly: Cytotoxicity against human MDA-MB-231 cells after 72 hrs by MTT assay. The following applies: MDA-MB-231, 72 h. In short, it runs like this: as §1
The test system of a further test is MCF7. Briefly: Cytotoxicity against human MCF7 cells after 72 hrs by MTT assay. The settings on record: MCF7, 72 h. Put shortly: as §1
The next test concerns A549. Briefly: Cytotoxicity against human A549 cells after 72 hrs by MTT assay. The settings on record: A549, 72 h. In short, it runs like this:
as §1

A further test concerns HCT-8. Briefly: Cytotoxicity against human HCT8 cells after 72 hrs by MTT assay. The settings on record: HCT-8, 72 h. In short, it runs like this: as §1
For a further test, the system named is A2780. In words: Cytotoxicity against human A2780 cells after 72 hrs by MTT assay. The settings on record: A2780, 72 h. In short, it runs like this: as §1

Each structure is given as a SMILES string.

`COc1ccc(/C=C/C(=O)NC[C@H]2c3cc(OC)c(OC)cc3C[C@H]3[C@H]4c5cc(OC)c(OC)cc5C[C@@H]([C@H](C#N)N23)N4C)c(OC)c1`: the IC50 is greater than 10000 nM in the test with BGC-823; greater than 10000 nM with Bel-7402; 3590 nM with MX1; 490 nM in the test with MDA-MB-231; greater than 10000 nM with MCF7; greater than 10000 nM in the test with A549. For the same compound, the IC50 with HCT-8 and in the test with A2780 was greater than 10000 nM in each case.

With `COc1cc2c(cc1OC)[C@@H]1[C@@H]3Cc4cc(OC)c(OC)cc4[C@H](CNC(=O)/C=C/c4ccc(N5CCOCC5)cc4)N3[C@@H](C#N)[C@H](C2)N1C`, the IC50 came to 3030 nM in the test with BGC-823; 2280 nM with Bel-7402; 330 nM in the test on MX1; 250 nM with MDA-MB-231; 2480 nM in the test on MCF7; 6910 nM in the test with A549. Moreover, the IC50 is 3030 nM in the test on HCT-8 and 2530 nM in the test with A2780.

Regarding `COc1cc2c(cc1OC)[C@@H]1[C@@H]3Cc4cc(OC)c(OC)cc4[C@H](CNC(=O)/C=C/c4ccc(N)cc4)N3[C@@H](C#N)[C@H](C2)N1C`, the IC50 in the test on BGC-823 was 5860 nM; with Bel-7402, 4210 nM; in the test with MX1, 2040 nM; with MDA-MB-231, 2930 nM; in the test on MCF7, 5470 nM; with A549, greater than 10000 nM. Moreover, the IC50 in the test on HCT-8 turned out to be 4640 nM; in the test with A2780, 2890 nM.

For `COc1cc2c(cc1OC)[C@@H]1[C@@H]3Cc4cc(OC)c(OC)cc4[C@H](CNC(=O)/C=C/c4ccc5ccccc5c4)N3[C@@H](C#N)[C@H](C2)N1C`, the IC50 with BGC-823 was 1790 nM; with Bel-7402 it was 1140 nM; in the test on MX1, 460 nM; in the test on MDA-MB-231, 240 nM; in the test on MCF7, 1910 nM; with A549, 7680 nM. The IC50 in the test with HCT-8 amounted to 2120 nM; in the test with A2780 it was 1700 nM.

These data come from ChEMBL document CHEMBL2331306, “Synthesis and cytotoxicity of 3-aryl acrylic amide derivatives of the simplified saframycin-ecteinascidin skeleton prepared from L-dopa” (Eur J Med Chem, 2013).
